# From PubChem BioAssay
# MT stabilizer: microtubule stabilizers in HeLa cells, primary screen, imaging, high-content imaging; HeLa tubulin immunostaining HCS, 24 h; share of cells brighter than vehicle mean+2SD; AID 2205, 2009; 200,000 compounds, 0.83% hits; % tubulin-high responders, % at 10 µM;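 active means plate Z-score above 3 for both tubulin-high and condensed-nucleus cell shares, with cell loss under 80%, at 10 µM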;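 further: anti alpha tubulin signal scored within the nucleus-defined area of each cell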
# b-catenin transl: modulators of beta-catenin nuclear translocation, primary screen, imaging, HeLa cells, immunofluorescence, high-content; 190,000 compounds, 0.3% hits; nuclear translocation activity, % at 5 µM;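 active means nuclear translocation activity above 50% at 5 µM, with a well cell count of 50 or more; inconclusive means wells under 50 cells across six images, flagged as toxic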;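 further: per-cell ratio of nuclear to cytoplasmic median beta-catenin stain intensity; plate controls were DMSO negative control for no effect and GSK-3 inhibitor IX positive control for full effect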
#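 Test system: human HeLa cells, native beta-catenin. Compound dosing: 5 µM primary single dose, 0.1% DMSO, 0.02–20 µM confirmation series. Incubation: compound exposure 24 h at 37°C. Detection: beta-catenin immunostaining with DAPI counterstain, 20x imaging, 6 fields/well. Read-out basis: Nuclear/cytoplasmic beta-catenin signal ratio, % activation.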
# ROMK primary: ROMK potassium channel modulators, primary screen, cell-based, thallium flux, MLSMR library; ATP-sensitive inward rectifier potassium channel 1 (Homo sapiens), P48048; 130,000 compounds, 2% hits; Tet-inducible ROMK, thallium flux fluorescence; actives lie on both sides; B-score at 10 µM;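 active means signal ratio slope over the read window, or its plate-corrected B-score, at least 3 SD from the plate mean, either direction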;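 further: B-score of the F/F0 ratio slope over 7 to 12 s after thallium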
# Target sequence (P48048 whole entry, looked up): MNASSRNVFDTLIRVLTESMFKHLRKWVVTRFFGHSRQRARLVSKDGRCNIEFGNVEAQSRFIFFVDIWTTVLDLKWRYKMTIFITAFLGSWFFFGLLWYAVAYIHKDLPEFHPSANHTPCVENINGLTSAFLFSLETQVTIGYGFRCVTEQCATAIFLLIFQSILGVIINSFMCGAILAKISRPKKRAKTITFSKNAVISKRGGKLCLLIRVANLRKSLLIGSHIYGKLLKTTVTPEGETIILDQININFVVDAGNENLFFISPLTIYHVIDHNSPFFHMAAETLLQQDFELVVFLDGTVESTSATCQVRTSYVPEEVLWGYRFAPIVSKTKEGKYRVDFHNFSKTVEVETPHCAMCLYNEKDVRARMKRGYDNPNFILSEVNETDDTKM
# Cl transport mod: KCC2 cotransporter modulators, thallium flux, primary screen, cell-based, HEK293 KCC2, FluoZin-2 fluorescence, MLSMR; KCC2 cells, thallium flux FluoZin-2 fluorescence; B-score of Tl+ flux slope (higher = more flux/activation; lower = inhibition) at 10 µM; 190,000 compounds, 2.2% hits; AID 1456, 2008;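 active means thallium flux slope and its plate-corrected score both differing from the plate sample mean at a set confidence after two filtering rounds, in either direction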;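 further: slope of fluorescence scaled to starting intensity during 10 to 20 s after thallium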
# DTT redox prof: compounds producing H2O2 with reducing agent – biochemical, NIH compound library profiling, artefact control for MLSCN library redox annotation, primary screen; DTT-dependent redox cycling H2O2, phenol red/HRP absorbance; 100% = 100 µM peroxide control, 0% = buffer; activation, % at 10 µM; 200,000 compounds, 0.03% hits; AID 878, 2007;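 active means activation of at least 50% relative to the plate's high and low controls in the primary single-dose screen; inactive means activation below 50%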;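 further: compound incubated with DTT at 0.8 mM final as the reducing agent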
# ROMK retest: ROMK channel modulator hit retest, confirmation, cell-based, thallium flux, duplicate, resupplied hits; shares compounds with ROMK primary; fluorescence ratio; hits give low values; normalized thallium flux (F/F0 slope) at 10 µM; 3,000 compounds, 54% hits;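 active means Flux at 10 µM at least 3 SD below or above vehicle control mean in one or both replicates; inconclusive means no clear call, values can overlap the other calls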
# Active calls of the source: *; i = inactive; ? = inconclusive; / = not tested or not shown. Most compounds without a hit are left out; they make up all but 3.7% or so of the library.
SMILES,MT stabilizer,b-catenin transl,ROMK primary,Cl transport mod,DTT redox prof,ROMK retest
CCCN(CCC)S(=O)(=O)c1ccc(C(=O)Nc2nnc(CSC)o2)cc1,3.5,-0.4,0.688,/,-0.6,/
Cn1c(=O)c2cc(S(=O)(=O)NCCC(=O)N3CC=C(c4ccccc4)CC3)ccc2n(C)c1=O,4.3,1.3,/,-0.404,1.2,/
Cc1cccc(C(=O)Nc2ccc(C(=O)/C=C/c3cccnc3)cc2)c1,4.0,/,-2.38*,-0.202,0.2,?
CCOCCCNC(=O)c1ccc2c(c1)N=C(CC)c1cc(Br)ccc1S2,4.7,51.5*,4.07*,-0.746,-0.7,0.0839
CN1/C(=C\C=N\O)C(C)(C)c2ccccc21,3.0,-1.7,0.986,-0.155,0.4,/
Cc1nc2ccccc2nc(C)c1=NOCc1ccccc1Cl,1.6,-0.9,-0.000594,0.129,0.1,/
O=C(Nc1ccc(F)cc1)Nc1ccc(NC(=O)c2ccccc2O)cc1,/,0.4,-11*,0.0234,/,0.0787
CCOc1ncccc1C(=O)Nc1nc(SC)ns1,3.7,-4.6,-0.298,0.0279,-2.1,/
CN(C)CC/C=C1/c2ccccc2Sc2ccc(Cl)cc21,/,-0.3,/,1.05,/,/
CCN(CC)c1ccc(/C=C/C(=O)c2cccnc2)cc1,2.2,-0.9,-0.651,/,-10.2,/
CCCCOc1ccc(C2CC(=O)NC2=O)cc1 (stereo not drawn),4.4,-0.6,-0.892,/,0.8,/
O=C(CSCc1ccc(F)cc1)NCc1ccc(F)cc1,2.7,0.4,2.97*,-1.23,-0.5,0.0788
CCn1c2ccccc2c2cc(CNCc3ccc(OC)cc3OC)ccc21,3.7,7.0,-5.11*,0.408,2.8,0.0459*
CN(C)CCn1nnc2c(=O)oc3ccccc3c21,1.0,0.4,0.1,-1.05,-0.1,/
COc1ccc(C(=O)CN2C(=O)NC3(CCCCC3)C2=O)cc1OC,4.1,-0.4,0.512,2.97,-2.1,/
O=C(NCc1cccnc1)/C(=C\c1ccc(-c2ccc(Cl)c(Cl)c2)o1)S(=O)(=O)c1ccccc1,35.1*,15.0,-5.07*,-0.694,-0.2,0.0562*
COc1ccc(S(=O)(=O)NCc2ccccc2Cl)cc1OC,2.8,3.2,/,-0.0465,1.9,0.0764
O=C1ON=C(c2cccc([N+](=O)[O-])c2)/C1=C/c1ccc(O)cc1,3.5,-0.9,-4.56*,-0.177,-0.5,0.0648*
CN(C)/C=N/NC(=O)c1ccccc1,5.9,-2.4,0.435,-0.111,-2.4,/
COc1ccccc1-n1c(SCC(=O)N2CCc3ccccc32)nc2c(c1=O)SCC2,2.0,0.2,/,-2.59,0.0,0.0576*
Cc1nnc(SCc2c(Cl)cccc2Cl)n(N)c1=O,2.5,-1.8,-2.94*,-1.24,0.5,0.0612*
O=[N+]([O-])c1ccc(OCCn2cnc3ccccc32)cc1,1.6,2.9,-0.906,-0.899,-0.4,/
CC(=O)c1cc2c(cc1NC(=O)c1cc3nc(C(C)C)cc(C(F)(F)F)n3n1)OCO2,4.2,-2.8,/,/,2.2,0.0747
Cc1ccc(N=Nc2[nH]c3ccccc3c2O)cc1,1.8,-0.1,-4.82*,-1.18,0.0,0.0562*
COc1ccc(Cl)cc1NS(=O)(=O)c1ccc(OC)c(OC)c1,2.8,2.7,-3.07*,-0.411,0.7,0.075
SMILES,MT stabilizer,b-catenin transl,ROMK primary,Cl transport mod,DTT redox prof,ROMK retest
CCOC(=O)c1c(C)n(C)c2ccc(O)c(CN(CC)CC)c12,1.1,-9.9,0.726,/,0.2,/
COc1ccc(C(=O)C2CCCN(S(=O)(=O)c3cccnc3)C2)c(C)c1 (stereo not drawn),2.2,-0.7,-8.64*,2.65,1.0,0.075
CCOC(=O)/C(=N/O)C1=NC(C)(C)Cc2cc(C)c(C)cc21,2.5,-0.4,-1.39,/,8.0,/
COc1ccc(NC(=O)c2ccc3nccnc3c2)cc1,3.0,1.1,/,0.569,-1.4,/
N#Cc1c2ccc(OCC(N)=O)cc2n2ccccc12,1.9,2.3,-3.19*,-0.97,-0.2,0.0508*
CCC(=O)NC(=S)Nc1ccc(N2CCN(C(=O)c3ccc(Cl)cc3)CC2)cc1,4.9,-0.3,-0.116,0.542,0.1,/
C(#CCN1CCC(Cc2ccccc2)CC1)COCCOCc1ccccc1,1.7,-0.2,-2.95*,-1.18,-0.2,0.0634*
CCOC(=O)c1c(-c2ccccc2)oc2ccc(OCC)cc12,2.4,0.4,-0.78,-0.439,0.0,/
NNC(=O)/C=C/c1ccc(Cl)cc1Cl,5.4,-3.6,2.26*,-0.573,-0.3,0.0764
CCC(C)NC(=O)CSc1nc2c(sc3ccccc32)c(=O)n1CCCN1CCOCC1 (stereo not drawn),2.6,/,2.61*,0.424,0.2,0.0762
O=C(Nc1ccc2c(c1)oc1ccccc12)c1ccc2c(c1)OCO2,2.6,5.0,0.619,-0.404,0.9,/
C=C(C)CSc1nc2sc3c(c2c(=O)n1C1CCCCC1)CCN(C)C3,/,1.4,/,-0.266,/,0.0645*
Cc1ccc(Cn2nnc3c(=O)n(CC(=O)NCc4ccccc4)cnc32)cc1,3.7,-1.0,2.32*,-4.63,-0.7,0.0895
CCCOc1ccc(NC(=O)c2c(-c3ccccc3)noc2C)cc1,1.9,/,/,0.175,-1.1,/
N=c1c2cn[nH]c2nc(SCC(=O)c2ccc(Br)cc2)n1-c1ccc(Br)cc1,4.2,-2.8,-0.255,2.79,0.0,/
COC(=O)[C@@]1(Cc2ccc(OC)cc2)[C@H]2c3cc(C(=O)N(C)C)n(CCc4ccc(OC)c(Br)c4)c3C[C@H]2CN1C(=O)c1ccccc1,4.5,?,-3.85*,0.179,0.6,0.0648*
Cc1ccc(C(C)C)c(OCc2nn(CC(=O)c3ccc(OC(F)F)cc3)c3[n+]2CCCCC3)c1,47.9,-3.7,-4.15*,-0.441,-0.8,0.0549*
CCn1c(SCC(=O)NCC2CCCO2)nnc1-c1ccc(S(=O)(=O)N2CCN(C)CC2)cc1 (stereo not drawn),2.0,2.0,0.301,1.21,-1.2,/
Cc1cc(C)cc(-n2cccc2/C=C2/C(=N)N3C(=NC2=O)SN=C3S(C)(=O)=O)c1,4.7,-1.6,1.55,-3.65,-0.8,/
COc1c(Cl)cc(Cl)cc1CNc1ccc(S(N)(=O)=O)cc1,2.6,1.0,1.97,-1.07,0.4,/
COc1ccc(N(CC(=O)N/N=C/c2ccc3c(c2)OCO3)S(=O)(=O)c2ccccc2)cc1,3.2,1.1,0.418,0.8,-0.2,/
Cc1ccc([C@@H]2C3COCC=C3C(C#N)=C(N)C2(C#N)C#N)o1 (stereo partly drawn),1.8,-2.1,-4.48*,/,0.0,0.0461*
